{"data": "Experimental data from different studies", "organism": "Candida albicans"}
{"Structure (SMILES)": "COc1ccc(C=NNC(=O)CSc2nc3c(C)cccc3c(=O)n2-c2ccccc2)cc1OS(C)(=O)=O", "observed": "microbial growth", "method": "well diffusion", "concentration": "20 µg/mL", "measurement": "inhibition zone", "value": "4 mm"}
{"Structure (SMILES)": "C[C@@H]1[C@H](O)[C@@H](C)/C=C/C=C/C=C/C=C/C=C/C=C/C=C/[C@H](O[C@@H]2O[C@H](C)[C@@H](O)[C@H](N)[C@@H]2O)C[C@@H]2O[C@](O)(C[C@@H](O)C[C@@H](O)[C@H](O)CC[C@@H](O)C[C@@H](O)CC(=O)O[C@H]1C)C[C@H](O)[C@H]2C(=O)O", "observed": "microbial growth", "method": "broth dilution", "measurement": "MIC90", "value": "0.84 µM"}
{"Structure (SMILES)": "C[C@@H]1[C@H](O)[C@@H](C)/C=C/C=C/C=C/C=C/C=C/C=C/C=C/[C@H](O[C@@H]2O[C@H](C)[C@@H](O)[C@H](N)[C@@H]2O)C[C@@H]2O[C@](O)(C[C@@H](O)C[C@@H](O)[C@H](O)CC[C@@H](O)C[C@@H](O)CC(=O)O[C@H]1C)C[C@H](O)[C@H]2C(=O)O", "observed": "microbial growth", "method": "broth dilution", "strain": "SP3876", "time": "48 h", "measurement": "MIC", "value": "< 0.25 µM"}
{"Structure (SMILES)": "CCS(=O)(=O)Oc1cc(C=NNC(=O)CSc2nc3c(C)cccc3c(=O)n2-c2ccccc2)ccc1OC", "observed": "microbial growth", "method": "well diffusion", "concentration": "20 µg/mL", "measurement": "inhibition zone", "value": "4 mm"}
{"Structure (SMILES)": "N#CC(=C1C=CC(=NOC(=O)OCc2ccccc2)C=C1)c1ccccc1", "observed": "microbial killing", "method": "broth dilution", "strain": "ATCC10231", "time": "48 h", "measurement": "MFC", "value": "256 µg/mL"}
{"Structure (SMILES)": "CC(=O)N1CCN(c2ccc(OCC3COC(Cn4ccnc4)(c4ccc(Cl)cc4Cl)O3)cc2)CC1 (centres unmarked)", "observed": "microbial growth", "method": "broth dilution", "strain": "17546", "time": "48 h", "measurement": "MIC", "value": "1 µM"}
{"Structure (SMILES)": "CC(=O)N1CCN(c2ccc(OCC3COC(Cn4ccnc4)(c4ccc(Cl)cc4Cl)O3)cc2)CC1 (centres unmarked)", "observed": "microbial killing", "method": "broth dilution", "strain": "ATCC10231", "measurement": "MFC", "value": "31.3 µg/mL"}
{"Structure (SMILES)": "N#CC(=C1C=CC(=NOC(=O)c2ccccc2)C=C1)c1ccccc1", "observed": "microbial killing", "method": "broth dilution", "strain": "ATCC10231", "time": "48 h", "measurement": "MFC", "value": "256 µg/mL"}
{"Structure (SMILES)": "OC(Cn1cncn1)(Cn1cncn1)c1ccc(F)cc1F", "observed": "microbial growth", "measurement": "IC50", "value": "1 µg/mL"}
{"Structure (SMILES)": "CCS(=O)(=O)Oc1ccc(C=NNC(=O)CSc2nc3c(C)cccc3c(=O)n2-c2ccccc2)cc1OC", "observed": "microbial growth", "method": "well diffusion", "concentration": "20 µg/mL", "measurement": "inhibition zone", "value": "3 mm"}
{"Structure (SMILES)": "Nc1nn2c(-c3ccc(Cl)cc3Cl)cc(-c3ccc(OCc4ccccc4)cc3)nc2c1N=Nc1ccc(F)cc1", "observed": "microbial killing", "method": "broth dilution", "strain": "ATCC10231", "measurement": "MFC", "value": "125 µg/mL"}
{"Structure (SMILES)": "OC(Cn1cncn1)(Cn1cncn1)c1ccc(F)cc1F", "observed": "microbial growth", "method": "broth dilution", "strain": "CGMCC2", "time": "48 h", "measurement": "MIC", "value": "4 µM"}
{"Structure (SMILES)": "Nc1ccc(S(=O)(=O)Nc2ncccn2)cc1", "observed": "microbial growth", "method": "well diffusion", "concentration": "20 µg/mL", "measurement": "inhibition zone", "value": "3 mm"}
{"Structure (SMILES)": "Nc1nn2c(-c3ccco3)cc(-c3ccc(OCc4ccccc4)cc3)nc2c1N=Nc1ccc(F)cc1", "observed": "microbial killing", "method": "broth dilution", "strain": "ATCC10231", "measurement": "MFC", "value": "500 µg/mL"}
{"Structure (SMILES)": "Cc1cccc2c(=O)n(-c3ccccc3)c(SCC(=O)NN=Cc3ccc(OS(C)(=O)=O)cc3)nc12", "observed": "microbial growth", "method": "well diffusion", "concentration": "20 µg/mL", "measurement": "inhibition zone", "value": "4 mm"}
{"Structure (SMILES)": "Cc1ccc(N=Nc2c(N)nn3c(-c4ccco4)cc(-c4ccc(OCc5ccccc5)cc4)nc23)cc1", "observed": "microbial killing", "method": "broth dilution", "strain": "ATCC10231", "measurement": "MFC", "value": "125 µg/mL"}
{"Structure (SMILES)": "C#CCOC(=O)ON=C1C=CC(=C(C#N)c2ccccc2)C=C1", "observed": "microbial killing", "method": "broth dilution", "strain": "ATCC10231", "time": "48 h", "measurement": "MFC", "value": "8 µg/mL"}
{"Structure (SMILES)": "Cc1ccc(-c2cc(-c3ccc(OCc4ccccc4)cc3)nc3c(N=Nc4ccc(F)cc4)c(N)nn23)cc1", "observed": "microbial killing", "method": "broth dilution", "strain": "ATCC10231", "measurement": "MFC", "value": "125 µg/mL"}
{"Structure (SMILES)": "CCCS(=O)(=O)Oc1ccc(C=NNC(=O)CSc2nc3c(C)cccc3c(=O)n2-c2ccccc2)cc1OC", "observed": "microbial growth", "method": "well diffusion", "concentration": "20 µg/mL", "measurement": "inhibition zone", "value": "4 mm"}
{"Structure (SMILES)": "CC(=O)ON=C1C=CC(=C(C#N)c2ccccc2)C=C1", "observed": "microbial killing", "method": "broth dilution", "strain": "ATCC10231", "time": "48 h", "measurement": "MFC", "value": "4 µg/mL"}
